Measurements as given in ChEMBL document CHEMBL3616442, “Unconventional Knoevenagel-type indoles: Synthesis and cell-based studies for the identification of pro-apoptotic agents” (Eur J Med Chem, 2015).
Calls of active or inactive are those of the source. No cut-off for these calls is given here.

How the values were obtained:
[1] = tested on: HL-60; assay: Induction of cell cycle arrest in human HL60 cells assessed as accumulation at G2/M phase after 18 hrs by propidium iodide staining based flow cytometric analysis; type: functional
Method in brief: (§1)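 Propidium iodide/RNase A flow cytometry of ethanol-fixed cells, 10,000 gated events at 488 nm; G2/M fraction measured after 18 h treatment (HL-60, MCF-7) or 24 h (K562); mean ± S.E.M. of three independent experiments.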

[2] = tested on: MCF7; assay: Induction of cell cycle arrest in human MCF7 cells assessed as accumulation at G2/M phase after 18 hrs by propidium iodide staining based flow cytometric analysis; type: functional; method in brief: as §1
[3] = molecular target: Tubulin (Homo sapiens) (UniProt P68371+Q9H4B7+P0DPH7+P68366+Q13509+Q71U36+P04350+Q3ZCM7+P07437+P68363+Q9BQE3+Q6PEY2+Q13885+Q9BVA1+Q9BUF5); assay: Induction of Tubulin depolymerization in human MCF7 cells by immunofluorescence analysis; type: cell-based
Method in brief: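 MCF-7 cells grown and treated on chamber slides, fixed in ice-cold 100% methanol, washed in PBS with 0.1% Triton X-100, blocked 30 min in 5% BSA, then mouse anti-tubulin for 1 h and Alexa 488 secondary for 1 h; DNA counterstained with 0.2 μg/mL propidium iodide for 2 min. Paclitaxel and PBOX-15 served as tubulin controls.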

COc1ccc(-c2[nH]c3ccccc3c2/C=C(\C#N)S(=O)(=O)c2ccccc2)cc1
Activity [1]: 47.3%
Activity [2]: 40.4%
Activity [3]: Active
